This is a sample that favours compounds with a hit; in the whole collection about 3.5% have one here.
RGS4 block: inhibitors of human RGS4; HEK293 M3R/RGS4 inducible, Fluo-4 calcium flux; active compounds read high; triggered by carbachol at its EC20; AID 463165; B-score at 10 µM; 310,000 tested, 0.45% active;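 active = B-score, a plate-corrected calcium signal, over three deviations above library mean, with baseline fluorescence within five deviations of library mean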;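 note: RGS4 expression induced by doxycycline in cells with stable M3 receptor; B-score is computed from the integrated fluorescence ratio over baseline after carbachol; higher B-score means a larger calcium signal and so more RGS4 inhibition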
Target sequence (P49798 whole entry, looked up): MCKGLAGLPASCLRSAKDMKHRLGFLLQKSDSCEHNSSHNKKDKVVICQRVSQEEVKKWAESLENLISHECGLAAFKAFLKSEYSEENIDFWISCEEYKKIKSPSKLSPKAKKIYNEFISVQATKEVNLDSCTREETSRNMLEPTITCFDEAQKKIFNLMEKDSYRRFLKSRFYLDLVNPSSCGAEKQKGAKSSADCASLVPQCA
MrgX1 PAM: human MrgX1 positive allosteric modulation, primary screen; Q96LB2; MrgX1-HEK293, Fluo-4 calcium flux, FDSS; active compounds read high; B-score at 10 µM; 310,000 tested, 0.63% active; AID 588675;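 active = plate-corrected calcium response at least 3 library SD above typical, normal starting fluorescence, not activating the receptor alone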;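 note: compound read alongside a low EC10 to EC30 dose of BAM8-22 agonist; peak minus trough fluorescence over baseline measured at the second addition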
Target sequence (Q96LB2 whole entry, looked up): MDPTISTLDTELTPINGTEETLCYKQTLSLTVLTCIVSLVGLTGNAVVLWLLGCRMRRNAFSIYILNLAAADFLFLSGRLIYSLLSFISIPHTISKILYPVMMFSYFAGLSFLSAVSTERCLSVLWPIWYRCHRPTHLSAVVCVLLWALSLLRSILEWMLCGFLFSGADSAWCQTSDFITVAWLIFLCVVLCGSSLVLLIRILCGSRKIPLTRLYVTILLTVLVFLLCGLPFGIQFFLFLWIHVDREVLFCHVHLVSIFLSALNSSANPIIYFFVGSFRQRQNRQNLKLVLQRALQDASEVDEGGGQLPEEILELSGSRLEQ
MrgX1 antagonist: antagonists of human MrgX1 receptor; 310,000 tested, 1.3% active; B-score at 10 µM; Q96LB2; AID 588676; MRGX1-HEK293 calcium flux, Fluo-4, BAM8-22 antagonism; active compounds read low;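 active = calcium-response B-score plate-corrected more than 3 library SD below zero, starting fluorescence within 5 deviations, no agonist response on first addition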;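 note: peak minus trough fluorescence over baseline after final BAM8-22 challenge near maximal dose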
MrgX1 ag: activates human MrgX1 receptor signaling; Q96LB2; MrgX1-HEK293 cells, Fluo-4 calcium fluorescence, agonist mode; active compounds read high; B-score at 10 µM; 310,000 tested, 0.44% active;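 active = calcium response B-score plate-corrected fluorescence ratio at least 3 library SD, with starting fluorescence B-score inside 5 SD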
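Material – MrgX1-expressing HEK293 cells · Input – 15,000 cells seeded per well · Dosing – compound as first of three additions · Times – overnight seeding, then 1 h dark dye loading · Measured by – kinetic Fluo-4 NW fluorescence of intracellular calcium · Read-out – B-scored fluorescence response ratio · Benchmarks – positive and negative control wells on each plate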
RGS4 act: potentiators or activators of RGS4; HEK293 M3R/inducible RGS4, carbachol calcium flux Fluo4; active compounds read low; B-score at 10 µM; 310,000 tested, 0.92% active;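 active = B-score of the integrated calcium signal more than 4 SD below the library mean, with starting fluorescence not abnormally high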;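 note: negative B-score means reduced calcium response which marks RGS4 activation or potentiation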
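Assay system: HEK293 FlpIn-TREx cells, stable M3R, doxycycline-inducible RGS4 / Probe or stimulus: carbachol, ECmax concentration / Times: overnight RGS4 induction, 30 min dye load 37 °C, 20 min compound RT / Signal: kinetic calcium fluorescence imaging with Fluo4-AM dye, 2 µM / Measure: Agonist-evoked peak-minus-minimum fluorescence over baseline, integrated ratio, B score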
MrgX1 antag conf: confirmation of human MrgX1 receptor antagonists | 2,300 tested, 19% active | AID 602420 | MrgX1-HEK293, BAM8-22 calcium flux, Fluo-4; active compounds read low | shares compounds with MrgX1 antagonist | remaining BAM8-22 calcium response % of control (active compounds read low), % at 10 µM;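 active = remaining agonist calcium response no higher than 100% minus 3 SD of agonist-only control wells, with starting fluorescence near control levels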;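 note: agonist BAM8-22 given at a near maximal EC90 to ECmax level; peak minus minimum fluorescence divided by baseline after agonist addition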
HEK293 Ca flux: activity in parental HEK293 cells lacking MrgX1 | shares compounds with MrgX1 antagonist | Fluo-4 calcium fluorescence, FDSS | fluorescence ratio F(max-min)/F0 at 10 µM | 4,000 tested, 2% active | AID 624111;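 active = duplicate-averaged calcium fluorescence ratio at least three times the standard deviation of buffer wells, a nonspecific response in parental cells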
HEK293 Ca counter: MrgX1 allosteric activator counter-screen hit in parental HEK293 cells | shares compounds with MrgX1 antagonist | parental HEK293 calcium flux, Fluo-4 fluorescence ratio; active compounds read high | fluorescence ratio F(max-min)/F0 at 10 µM | 4,000 tested, 0.4% active;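 active = calcium fluorescence ratio, averaged over duplicates, at least 3 SD of the buffer-well ratio, meaning a nonspecific response in receptor-free cells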;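 note: untransfected parental HEK293 lacking MrgX1 used as counterscreen for MrgX1 allosteric activators; fluorescence change taken during the second addition on a kinetic imager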
HEK293 Ca cntr2: activity in parental HEK293 cells lacking MrgX1 receptor; shares compounds with MrgX1 antagonist; Fluo-4 calcium fluorescence (FDSS); active compounds read high; fluorescence ratio F(max-min)/F0 at 10 µM; 4,000 tested, 8.7% active; AID 624115;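 active = calcium fluorescence ratio at least three times the spread of buffer wells, meaning a non-specific response in parental cells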
Large screens that a line does not name were inactive (follow-up assays come after a bar, where shown).

CN(C)C(=O)COC(=O)c1ccccc1NC(=O)c1ccco1	none
COc1cc(NS(=O)(=O)c2ccc(NC(C)=O)cc2)nc(OC)n1	none
Cn1cnnc1SCC(=O)NCc1cccc(C(F)(F)F)c1	MrgX1 antagonist -6.5 | MrgX1 antag conf inactive | HEK293 Ca flux inactive | HEK293 Ca counter inactive | HEK293 Ca cntr2 inactive
CCOC(=O)Nc1ccc2c(CN3C(=O)NC(CC)(CC)C3=O)cc(=O)oc2c1	MrgX1 antagonist -4.7 | MrgX1 antag conf 80.9% | HEK293 Ca flux inactive | HEK293 Ca counter inactive | HEK293 Ca cntr2 inactive
Cc1ccc(C)c(NC(=O)CS(=O)(=O)c2cn(C)c3ccccc23)c1	MrgX1 antagonist -13 | MrgX1 antag conf inactive | HEK293 Ca flux inactive | HEK293 Ca counter inactive | HEK293 Ca cntr2 inactive
CS/C(N)=N/C(=S)Nc1cccc(Cl)c1	MrgX1 antagonist -4.6 | MrgX1 antag conf inactive | HEK293 Ca flux inactive | HEK293 Ca counter inactive | HEK293 Ca cntr2 inactive
CCN(c1ccccc1)S(=O)(=O)c1csc(C(N)=O)c1	none
COc1ccccc1CC(=O)N(CCC1=CCCCC1)c1c(N)n(Cc2ccccc2)c(=O)[nH]c1=O	none
O=C(c1nnsc1S(=O)(=O)c1ccc(Cl)cc1)N1CCOCC1	none (no result: MrgX1 PAM, MrgX1 antagonist, MrgX1 ag)
Cc1ccccc1NC(=S)N1CCN(Cc2ccc3c(c2)OCO3)CC1	none
O=C(Nc1ccc2c(c1)OC1(CCCC1)O2)C1CC1	MrgX1 antagonist -5.9 | MrgX1 antag conf inactive | HEK293 Ca flux inactive | HEK293 Ca counter inactive | HEK293 Ca cntr2 inactive
OCCCNc1cc(-c2ccnc(Nc3cccc(Cl)c3)n2)ccn1	MrgX1 antagonist -4.9 | MrgX1 antag conf 60% | HEK293 Ca flux inactive | HEK293 Ca counter inactive | HEK293 Ca cntr2 inactive
O=C1C=C(Nc2ccc(Cl)cc2Cl)CC(c2ccco2)C1 (stereo not given)	none
CNCCCOc1ccc2c(c1)CCC2	MrgX1 antagonist -5.04 | MrgX1 antag conf inactive | HEK293 Ca flux inactive | HEK293 Ca counter inactive | HEK293 Ca cntr2 inactive
COc1ccc(NC(=O)CSc2nc(=O)n(CCN3CCOCC3)c3c2CCC3)c(OC)c1	MrgX1 antagonist -7.6 | MrgX1 antag conf inactive | HEK293 Ca flux inactive | HEK293 Ca counter inactive | HEK293 Ca cntr2 inactive
CCOC(=O)CSc1nc(C(C)(C)C)nc2ccccc12	none
COc1cc(C)c(NC(=S)Nc2ccc(Cl)c(Cl)c2)cc1OC	MrgX1 antagonist -5.3 | MrgX1 antag conf 66% | HEK293 Ca flux inactive | HEK293 Ca counter inactive | HEK293 Ca cntr2 inactive
Cc1ccsc1C(=O)N1CCc2ccccc2C1	none
c1ccc(-c2csc3ncnc(NCc4ccccn4)c23)cc1	MrgX1 antagonist -5.6 | MrgX1 antag conf inactive | HEK293 Ca flux inactive | HEK293 Ca counter inactive | HEK293 Ca cntr2 inactive
N#CCSc1nnc(Cc2ccc3c(c2)OCO3)o1	MrgX1 antagonist -5.4 | MrgX1 antag conf inactive | HEK293 Ca flux inactive | HEK293 Ca counter inactive | HEK293 Ca cntr2 inactive
CC(C)NC(=O)c1sc2nc(-c3cccs3)cc(-c3cccs3)c2c1N	MrgX1 antagonist -9 | MrgX1 antag conf inactive | HEK293 Ca flux inactive | HEK293 Ca counter inactive | HEK293 Ca cntr2 inactive
